Measured values reported in ChEMBL document CHEMBL2010694, “Indolyl and dihydroindolyl N-glycinamides as potent and in vivo active NPY5 antagonists” (Bioorg Med Chem Lett, 2012).
≈ marks a conversion by molar mass, not a printed value.

How the values were obtained:
[1] = Protein binding in human; type: ADME, organism-based; conditions: plasma, read-out: PB (converted)
[2] = Plasma concentration in cPP-induced feeding Sprague-Dawley rat model at 0.1 mg/kg, po after 1 hr; type: ADME, organism-based; parameters: dose 0.1 mg/kg, route oral
How it was run: (§1)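 Satellite animals from the cPP feeding study dosed orally at 0.1, 1 or 10 mg/kg; plasma (ng/mL) and brain (ng/g) levels measured 1 h after dosing.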

[3] = Lipophilicity, log D of the compound at pH 7.4; type: physicochemical; conditions: buffer
[4] = Drug uptake in cPP-induced feeding Sprague-Dawley rat model brain at 10 mg/kg, po after 1 hr; type: ADME, organism-based; parameters: dose 10 mg/kg, route oral; conditions: read-out: Drug uptake; how it was run: as §1
Cytochrome P450 2D6 = Cytochrome P450 2D6 (Homo sapiens, UniProt P10635); assay: Inhibition of CYP2D6; type: ADME
Chain of Cytochrome P450 2D6 (P10635 whole entry): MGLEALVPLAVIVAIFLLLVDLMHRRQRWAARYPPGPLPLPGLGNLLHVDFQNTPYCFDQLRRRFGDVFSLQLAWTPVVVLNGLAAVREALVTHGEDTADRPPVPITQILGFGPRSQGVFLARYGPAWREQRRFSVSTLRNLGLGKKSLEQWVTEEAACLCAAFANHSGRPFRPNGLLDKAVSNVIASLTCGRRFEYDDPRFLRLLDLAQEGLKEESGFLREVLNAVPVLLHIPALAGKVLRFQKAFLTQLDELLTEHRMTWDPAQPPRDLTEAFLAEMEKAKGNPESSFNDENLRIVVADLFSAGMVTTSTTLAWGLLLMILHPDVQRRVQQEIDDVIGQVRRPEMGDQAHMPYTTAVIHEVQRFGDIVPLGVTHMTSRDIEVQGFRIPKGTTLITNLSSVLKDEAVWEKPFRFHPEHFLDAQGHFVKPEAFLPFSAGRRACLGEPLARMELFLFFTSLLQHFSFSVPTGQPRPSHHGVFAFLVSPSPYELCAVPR

Cytochrome P450 2C8 = target: T1, Cytochrome P450 2C8 (Homo sapiens, UniProt P10632); assay: Inhibition of CYP2C8; type: ADME
T1 sequence (P10632 whole entry): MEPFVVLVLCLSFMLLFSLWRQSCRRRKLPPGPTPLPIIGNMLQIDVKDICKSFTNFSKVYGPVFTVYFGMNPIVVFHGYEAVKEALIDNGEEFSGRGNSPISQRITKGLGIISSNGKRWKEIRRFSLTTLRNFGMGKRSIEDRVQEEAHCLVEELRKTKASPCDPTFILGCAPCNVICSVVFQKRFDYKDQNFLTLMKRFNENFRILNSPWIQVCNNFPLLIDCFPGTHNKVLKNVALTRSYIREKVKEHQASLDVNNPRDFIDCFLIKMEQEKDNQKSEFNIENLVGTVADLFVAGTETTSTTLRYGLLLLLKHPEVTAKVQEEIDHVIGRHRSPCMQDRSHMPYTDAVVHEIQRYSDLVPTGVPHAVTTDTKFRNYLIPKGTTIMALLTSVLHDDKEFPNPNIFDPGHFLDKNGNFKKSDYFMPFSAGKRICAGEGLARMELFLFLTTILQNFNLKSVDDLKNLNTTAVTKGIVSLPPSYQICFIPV

Cytochrome P450 1A2 = target: T2, Cytochrome P450 1A2 (Homo sapiens, UniProt P05177); assay: Inhibition of CYP1A2; type: ADME
T2 sequence (P05177 whole entry): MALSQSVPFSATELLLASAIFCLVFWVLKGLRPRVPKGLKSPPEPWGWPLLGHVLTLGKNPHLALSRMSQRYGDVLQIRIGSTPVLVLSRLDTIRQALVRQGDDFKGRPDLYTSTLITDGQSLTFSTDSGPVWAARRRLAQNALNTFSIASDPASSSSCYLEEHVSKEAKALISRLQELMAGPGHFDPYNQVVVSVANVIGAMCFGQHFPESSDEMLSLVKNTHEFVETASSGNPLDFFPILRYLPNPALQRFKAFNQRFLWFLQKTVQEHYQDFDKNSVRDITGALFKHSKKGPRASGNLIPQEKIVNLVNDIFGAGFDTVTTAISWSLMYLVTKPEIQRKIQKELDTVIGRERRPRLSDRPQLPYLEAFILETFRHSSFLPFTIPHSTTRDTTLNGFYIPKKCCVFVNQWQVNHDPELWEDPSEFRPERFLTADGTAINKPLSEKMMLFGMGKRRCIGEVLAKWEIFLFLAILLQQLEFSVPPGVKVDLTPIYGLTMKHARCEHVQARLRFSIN

[5] = Clearance in Sprague-Dawley rat plasma at 2 mg/kg, po and 1 mg/kg, iv after 24 hrs wash out period by HPLC analysis; type: ADME, organism-based
How it was run: (§2)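 Male Sprague-Dawley rats (200–250 g), jugular and carotid artery cannulated; compound dissolved in 20% beta cyclodextrin, pH adjusted with methane sulfonic acid. Serial blood sampled at 12 time points over 24 h post dose by automated sampler; plasma from centrifugation analysed by HPLC; PK parameters by non-compartmental analysis of plasma concentration–time profile.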

Cytochrome P450 3A4 = Cytochrome P450 3A4 (Homo sapiens, UniProt P08684); assay: Inhibition of CYP3A4; type: ADME
Chain of Cytochrome P450 3A4 (P08684 whole entry): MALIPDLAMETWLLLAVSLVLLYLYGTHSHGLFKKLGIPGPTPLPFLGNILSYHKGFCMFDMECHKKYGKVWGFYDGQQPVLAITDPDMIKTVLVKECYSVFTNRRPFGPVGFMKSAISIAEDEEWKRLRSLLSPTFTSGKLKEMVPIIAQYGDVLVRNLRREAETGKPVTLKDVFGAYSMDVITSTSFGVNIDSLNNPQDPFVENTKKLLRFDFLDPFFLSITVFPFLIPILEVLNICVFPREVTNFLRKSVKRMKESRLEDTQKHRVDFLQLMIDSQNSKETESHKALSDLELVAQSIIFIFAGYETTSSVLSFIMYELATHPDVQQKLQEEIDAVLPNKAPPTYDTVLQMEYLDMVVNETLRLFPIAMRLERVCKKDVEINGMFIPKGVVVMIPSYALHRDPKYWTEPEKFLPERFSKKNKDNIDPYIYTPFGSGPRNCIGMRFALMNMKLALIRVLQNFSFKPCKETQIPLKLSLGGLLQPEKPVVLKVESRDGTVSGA

[6] = Cmax in Sprague-Dawley rat plasma at 2 mg/kg, po and 1 mg/kg, iv after 24 hrs wash out period by HPLC analysis; type: ADME, organism-based; how it was run: as §2
Brain [7] = assay: Drug uptake in Sprague-Dawley rat brain assessed as 2-(5-chloro-1H-indol-1-yl)-N-(4-((propan-2-ylsulfonamido)methyl)cyclohexyl)acetamide level at 10 mg/kg, po after 1 hr by LC-MS/MS analysis; type: ADME, organism-based; parameters: dose 10 mg/kg, route oral; conditions: in vivo, read-out: Drug uptake
How it was run: (§3)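 Male Sprague-Dawley rats (300–350 g), femoral artery cannulated; single 10 mg/kg oral dose in an appropriate vehicle, N = 3. Blood taken predose, 1, 2 and 4 h; brains then collected and stored at -80 °C. Equal portions of plasma or homogenized brain from the three rats pooled per time point, protein precipitated, quantified by LC/MS/MS.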

Plasma [8] = assay: Plasma concentration in Sprague-Dawley rat assessed as 2-(5-chloro-1H-indol-1-yl)-N-(4-((propan-2 ylsulfonamido)methyl)cyclohexyl)acetamide level at 10 mg/kg, po after 1 hr by LC-MS/MS analysis; type: ADME, organism-based; parameters: dose 10 mg/kg, route oral; conditions: in vivo; how it was run: as §3
[9] = Plasma concentration in cPP-induced feeding Sprague-Dawley rat model at 1 mg/kg, po after 1 hr; type: ADME, organism-based; parameters: dose 1 mg/kg, route oral; how it was run: as §1
[10] = Half life in Sprague-Dawley rat plasma at 2 mg/kg, po and 1 mg/kg, iv after 24 hrs wash out period by HPLC analysis; type: ADME, organism-based; how it was run: as §2
[11] = Plasma concentration in cPP-induced feeding Sprague-Dawley rat model at 10 mg/kg, po after 1 hr; type: ADME, organism-based; parameters: dose 10 mg/kg, route oral; how it was run: as §1
[12] = Solubility of the compound at pH 7.4; type: physicochemical; conditions: buffer
[13] = Clearance in Sprague-Dawley rat blood at 2 mg/kg, po and 1 mg/kg, iv after 24 hrs wash out period by HPLC analysis; type: ADME, organism-based; conditions: whole blood; how it was run: as §2
Rattus norvegicus = assay: Antiobesity activity in po dosed cPP-induced feeding Sprague-Dawley rat model assessed as reduction in food intake measured 1 hr post cpp challenge; type: functional
How it was run: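 Rats pretreated orally at 0.1, 1 or 10 mg/kg (vehicle 20% cyclodextrin) 1 h before intracerebroventricular infusion of Y5-selective peptide agonist cPP, 0.6 nmol in normal saline; food intake recorded, n = 7–14 per group.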

Liver microsomes [14] = assay: Intrinsic clearance in human liver microsomes at 1 uM by LC/MS analysis; type: ADME, Microsome
How it was run: (§4)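 Compound incubated with human or rat liver microsomes; reaction quenched with acetonitrile, centrifuged, and remaining drug in supernatant measured by LC/MS to estimate T1/2, from which intrinsic clearance was derived.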

Liver microsomes [15] = assay: Intrinsic clearance in rat liver microsomes at 1 uM by LC/MS analysis; type: ADME, Microsome; how it was run: as §4
[16] = target: T3, Neuropeptide Y receptor type 5 (Homo sapiens, UniProt Q15761); assay: Displacement of [125I]peptide YY from human NPY5 receptor
T3 sequence (Q15761 whole entry): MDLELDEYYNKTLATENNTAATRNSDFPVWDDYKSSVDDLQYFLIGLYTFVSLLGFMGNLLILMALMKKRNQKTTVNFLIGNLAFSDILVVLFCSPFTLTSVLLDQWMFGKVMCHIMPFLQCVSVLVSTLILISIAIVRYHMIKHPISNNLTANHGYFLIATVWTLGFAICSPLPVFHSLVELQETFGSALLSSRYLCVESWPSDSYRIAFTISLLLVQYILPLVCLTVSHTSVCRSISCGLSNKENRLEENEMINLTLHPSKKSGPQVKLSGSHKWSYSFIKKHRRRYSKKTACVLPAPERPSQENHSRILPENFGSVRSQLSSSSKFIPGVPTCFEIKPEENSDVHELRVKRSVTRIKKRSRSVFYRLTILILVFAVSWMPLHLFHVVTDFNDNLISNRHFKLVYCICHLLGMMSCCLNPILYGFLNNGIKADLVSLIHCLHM

[17] = Tmax in Sprague-Dawley rat plasma at 2 mg/kg, po and 1 mg/kg, iv after 24 hrs wash out period by HPLC analysis; type: ADME, organism-based; how it was run: as §2
[18] = Absolute oral bioavailability in Sprague-Dawley rat at 2 mg/kg after 24 hrs wash out period by HPLC analysis; type: ADME, organism-based; conditions: in vivo; how it was run: as §2
[19] = Drug uptake in cPP-induced feeding Sprague-Dawley rat model brain at 0.1 mg/kg, po after 1 hr; type: ADME, organism-based; parameters: dose 0.1 mg/kg, route oral; conditions: read-out: Drug uptake; how it was run: as §1
[20] = Volume of distribution at steady state in Sprague-Dawley rat plasma at 2 mg/kg, po and 1 mg/kg, iv after 24 hrs wash out period by HPLC analysis; type: ADME, organism-based; conditions: read-out: Vdss; how it was run: as §2
Cytochrome P450 2C19 = Cytochrome P450 2C19 (Homo sapiens, UniProt P33261); assay: Inhibition of CYP2C19; type: ADME
Chain of Cytochrome P450 2C19 (P33261 whole entry): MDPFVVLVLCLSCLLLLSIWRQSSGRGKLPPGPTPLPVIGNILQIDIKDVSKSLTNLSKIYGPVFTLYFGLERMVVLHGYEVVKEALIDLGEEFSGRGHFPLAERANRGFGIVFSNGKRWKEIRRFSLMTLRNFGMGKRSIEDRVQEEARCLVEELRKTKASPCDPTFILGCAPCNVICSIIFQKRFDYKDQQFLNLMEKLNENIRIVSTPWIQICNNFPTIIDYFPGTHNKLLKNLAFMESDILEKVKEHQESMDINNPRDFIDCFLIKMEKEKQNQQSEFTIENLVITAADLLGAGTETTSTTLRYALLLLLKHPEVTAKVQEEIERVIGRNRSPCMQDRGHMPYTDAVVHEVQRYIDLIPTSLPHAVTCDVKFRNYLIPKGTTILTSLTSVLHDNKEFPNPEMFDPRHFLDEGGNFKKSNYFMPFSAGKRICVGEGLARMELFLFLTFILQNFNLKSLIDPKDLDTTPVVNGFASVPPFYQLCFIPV

[21] = Drug uptake in cPP-induced feeding Sprague-Dawley rat model brain at 1 mg/kg, po after 1 hr; type: ADME, organism-based; parameters: dose 1 mg/kg, route oral; conditions: read-out: Drug uptake; how it was run: as §1
Plasma [22] = assay: Plasma concentration in Sprague-Dawley rat at 10 mg/kg, po by LC-MS/MS analysis; type: ADME, organism-based; parameters: dose 10 mg/kg, route oral; conditions: in vivo; how it was run: as §3
Brain [23] = assay: Drug uptake in Sprague-Dawley rat brain at 10 mg/kg, po by LC-MS/MS analysis; type: ADME, organism-based; parameters: dose 10 mg/kg, route oral; conditions: in vivo, read-out: Drug uptake; how it was run: as §3

Compound: CC(C)S(=O)(=O)NC[C@H]1CC[C@H](NC(=O)Cn2ccc3cc(Cl)ccc32)CC1
- fraction unbound [1]: 0.004
- concentration at 1 h [2]: 84 ng/mL
- logD [3]: 1.2
- concentration at 1 h [4]: 132 ng/g
- inhibition (INH) (Cytochrome P450 2D6): Not Active
- inhibition (INH) (Cytochrome P450 2C8): Not Active
- inhibition (INH) (Cytochrome P450 1A2): Not Active
- clearance [5]: 10 mL/min/kg
- inhibition (INH) (Cytochrome P450 3A4): Not Active
- Cmax [6]: 480 ng/mL
- concentration (Brain [7]): 641 nM
- concentration (Plasma [8]): 8010 nM
- concentration at 1 h [9]: 613 ng/mL
- half-life [10]: 7.2 h
- concentration at 1 h [11]: 1260 ng/mL
- solubility [12]: 160 µM (≈ 68.2 µg/mL)
- clearance [13]: 15 mL/min/kg
- Activity (Rattus norvegicus): Dose-dependent effect
- minimal effective dose (Rattus norvegicus; read-out: MED): 0.1 mg/kg
- CLH (Liver microsomes [14]): 1.9 L/min
- CLH (Liver microsomes [15]): 11 mL/min
- Ki [16]: 0.3 nM
- Tmax [17]: 2 h
- bioavailability [18]: 79%
- concentration at 1 h [19]: 6 ng/g
- Vd [20]: 2.8 L/kg
- inhibition (INH) (Cytochrome P450 2C19): Not Active
- concentration at 1 h [21]: 38 ng/g
- concentration (Plasma [22]): 751 nM
- concentration (Brain [23]): 54 nM
